PAFAH1B2 inh: blocks human PAF acetylhydrolase 1b catalytic subunit 2. hit rate 1.2% among 340,000. recombinant PAFAH1B2, FP-rhodamine activity probe, fluorescence polarization. inhibition, % at 3.39 µM. AID 492953;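 active = inhibition above the mean of all tested compounds plus 3 SD, cut at about 24% in these data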;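 also: 0% = enzyme with DMSO and 100% = wells lacking PAFAH1B2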
Target sequence (P68402 whole entry, looked up): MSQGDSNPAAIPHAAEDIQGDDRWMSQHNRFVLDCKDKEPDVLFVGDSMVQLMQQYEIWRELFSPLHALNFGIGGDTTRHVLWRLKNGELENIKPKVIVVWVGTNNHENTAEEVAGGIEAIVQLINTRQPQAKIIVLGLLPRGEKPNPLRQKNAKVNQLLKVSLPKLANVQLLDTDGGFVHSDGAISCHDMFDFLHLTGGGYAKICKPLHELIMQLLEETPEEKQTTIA
PAFAH2 FP inh: PAFAH2 (human) inhibition | Q99487 | recombinant PAFAH2, FP-rhodamine activity probe, fluorescence polarization | inhibition, % at 3.39 µM | hit rate 0.99% among 340,000 | AID 492956;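 active = inhibition above the mean over all tested compounds plus 3 SD, cut at about 30% in these data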;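 also: inhibitors block probe labeling of enzyme so polarization drops; 0% = enzyme with DMSO and 100% = wells lacking PAFAH2 protein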
Apaf1 inhib: blocks human Apaf-1 apoptosome activity. reconstituted apoptosome caspase-3 activity, DEVD-Rh110 fluorescence. O14727. hit rate 0.71% among 330,000. inhibition, % at 20 µM; active = inhibition of at least 40% at 20 µM;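 also: plate controls were DMSO wells for no effect and DEVD-CHO caspase inhibitor wells for full effect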
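Material: reconstituted apoptosome with Apaf-1, cytochrome c, caspase-9, procaspase-3, dATP / Buffer or medium: pH 7.5 Hepes buffer with CHAPS, BSA, DTT / Also added: cytochrome c with DEVD-Rh110 / Schedule: compound with Apaf-1, dATP, procaspase-3 30 min, then 50 min reaction, room temperature / Technique: rhodamine 110 fluorescence at Ex 480/Em 540 nm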
pPAFAH inh: pPAFAH (human) enzyme inhibition | Q13093 | recombinant pPAFAH, FP-rhodamine probe fluorescence polarization | inhibition, % at 3.39 µM | hit rate 1.5% among 330,000;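 active = inhibition above the mean inhibition across the screen plus 3 SD, cut at about 25% in these data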;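 also: inhibitors block binding of the rhodamine activity-based probe so polarization drops; 0% = enzyme with DMSO and 100% = wells lacking pPAFAH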
PAFAH1B3 FP inh: PAFAH1B3 (human) inhibition; Q15102; recombinant PAFAH1B3, FP-rhodamine probe, fluorescence polarization; inhibition, % at 3.39 µM; hit rate 0.28% among 340,000;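 active = inhibition above the screen-wide average of all tested compounds plus 3 SD, cut at about 25% in these data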;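 also: 0% = enzyme with DMSO only and 100% = wells lacking PAFAH1B3 protein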
Target sequence (Q15102 whole entry, looked up): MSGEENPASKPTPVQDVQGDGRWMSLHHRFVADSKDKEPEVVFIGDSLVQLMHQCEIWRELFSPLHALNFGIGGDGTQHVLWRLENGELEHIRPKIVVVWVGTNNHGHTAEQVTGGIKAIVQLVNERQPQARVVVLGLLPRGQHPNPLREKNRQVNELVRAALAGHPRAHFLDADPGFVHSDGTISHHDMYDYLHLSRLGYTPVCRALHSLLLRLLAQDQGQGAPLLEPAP
Apaf-1 inh conf2: confirmation of Apaf-1 inhibitors. reconstituted apoptosome, caspase-3 DEVD-Rh110 fluorescence. inhibition, % at 20 µM. hit rate 25% among 1,800. shares compounds with Apaf1 inhib;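 active = mean inhibition of at least 40% at 20 µM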;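 also: plate controls were DMSO wells for no effect and DEVD-CHO caspase inhibitor control wells for full effect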
Rh110 interf inh: interferes with Rh110 fluorescence, flagging false Apaf-1 inhibitors. shares compounds with Apaf1 inhib. Rh110 fluorescence interference, quenched caspase reaction. activation (fluorescence interference), % at 20 µM. 1,800 tested, under 10 active;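 active = signal rise of 40% or more at 20 µM, treated as a fluorescence artifact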
Apaf1 inh interf: shows fluorescence interference in the Apaf-1 inhibitor assay format; shares compounds with Apaf1 inhib; fluorescence interference counterscreen, Apaf-1 assay format; IC50, µM; 460 tested, under 10 active; AID 588538; call rule not given here
Numbers without * were called inactive; · = no result shown. Rows were chosen to be rich in hits. Some 3.1% of all compounds tested hit in one or more screens of this group.

SMILES	PAFAH1B2 inh	PAFAH2 FP inh	Apaf1 inhib	pPAFAH inh	PAFAH1B3 FP inh	Apaf-1 inh conf2	Rh110 interf inh	others
O=C(c1ccco1)N1CCN(Cc2csc(-c3ccccc3Cl)n2)CC1	7	-4	15	-1	13	·	·
CCOc1ccc(S(=O)(=O)Nc2ccc(C(=O)NCC(c3ccco3)N(C)C)cc2)cc1 (stereo not drawn)	5	1	7	13	2	·	·
CCCCOc1ccccc1NC(=O)CC1Nc2ccccc2NC1=O (stereo not drawn)	3	-2	-7	9	12	·	·
Cc1cc(N/N=C/c2ccc(O)cc2O)nc(N2CCOCC2)n1	0	5	31	10	-2	·	·
O=C(Nc1ccc(Cl)c(Cl)c1)Nc1ccc(N2CCCC2)c(S(=O)(=O)Nc2ccccc2Cl)c1	4	-84	2	11	-7	·	·
CCC(NC(=S)NCc1ccc(F)cc1)c1ccccc1 (stereo not drawn)	14	9	11	2	-6	·	·
CCC(COC(=O)c1ccccc1)Oc1cc(NCc2ccccc2)c2ncn(C(C)C)c2c1 (stereo not drawn)	7	23	69*	5	9	26	10
Cc1[nH][nH]c(=O)c1C(c1ccc(-c2ccc(Cl)c(Cl)c2)o1)c1c(C)[nH][nH]c1=O	3	15	79*	22	7	30	0
c1csc(Cc2nn3c(-c4n[nH]c5c4CCC5)nnc3s2)c1	3	16	41*	19	4	34	7
COc1ccc(CN2CCC(C(=O)Nc3ccc(Oc4cccnc4)cc3)CC2)cc1	1	-7	58*	2	6	17	16
COc1ccc(C2=NS(=O)(=O)N(C)C(C(=O)N3CCCCC3C)=C2)cc1 (stereo not drawn)	4	-7	12	-5	-7	·	·
CCOC(=O)N1CCN(C2=C(NS(=O)(=O)c3ccccc3)C(=O)c3ccccc3C2=O)CC1	2	0	48*	2	4	24	0
O=C(OCC(=O)N1CCCC1)c1cccc(Br)c1	-1	8	-2	1	5	·	·
Cc1ccc(Oc2nc(CN3CCOCC3)nc3sc4c(c23)CCC(C)C4)cc1 (stereo not drawn)	1	-4	41*	19	-4	21	14
